OX1R antag-1: antagonists of human orexin 1 receptor | hit rate 0.43% among 330,000 | O43613 | AID 434989 | inhibition, % at 5 µM | CHO/OX1R cells, Fluo-8 calcium fluorescence, orexin A;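 active means inhibition above its plate's threshold, mean inhibition of all tested compounds on the plate plus 3 SD, cut at about 37% in these data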;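 further: 0% = orexin A challenge wells and 100% = SB-334867-A antagonist wells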
GPR7 antagonist: antagonists of human GPR7 (neuropeptides B/W receptor 1). P48145. inhibition, % at 4.4 µM. GPR7-expressing cells, fluorescence antagonist assay. hit rate 1.1% among 290,000; in the data active means inhibition above about 16%, passing the limit was not always enough;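 further: cells stimulated with the agonist NPW; 0% = agonist with vehicle and 100% = vehicle without agonist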
Target sequence (P48145 whole entry, looked up): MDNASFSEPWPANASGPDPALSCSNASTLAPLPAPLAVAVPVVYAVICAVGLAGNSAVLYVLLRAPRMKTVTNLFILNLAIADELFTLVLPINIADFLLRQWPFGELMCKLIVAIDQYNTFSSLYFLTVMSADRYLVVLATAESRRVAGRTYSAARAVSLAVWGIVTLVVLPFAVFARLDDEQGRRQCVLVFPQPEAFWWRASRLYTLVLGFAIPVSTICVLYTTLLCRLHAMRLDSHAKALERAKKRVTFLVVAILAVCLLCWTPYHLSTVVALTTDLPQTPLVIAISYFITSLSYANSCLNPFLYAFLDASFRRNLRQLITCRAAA
CHO parental Ca: counter-screen for OX1R antagonists: effect in parental CHO cells; parental CHO-K1, ATP-induced calcium, Fluo-8 fluorescence; inhibition, % at 5.6 µM; hit rate 0.63% among 330,000; AID 463079;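 active means inhibition above that plate's mean sample inhibition plus 3 SD, cut at about 26% in these data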;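 further: 0% = ATP-challenged DMSO wells and 100% = DMSO wells without ATP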
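Assay system – parental CHO cells · Reagent – ATP stimulus · Detection – intracellular calcium via Fluo-8 no-wash fluorescent dye · Evaluation – percent inhibition of ATP-evoked calcium rise, normalized to controls · Controls – ATP wells versus no-ATP DMSO wells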
TAAR1 antagonist: human TAAR1 antagonism; hit rate 1.5% among 360,000; AID 624466; CHO RD-HGA16 TAAR1, Fluo-8 calcium fluorescence, antagonist; inhibition, % at 3 µM;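 active means inhibition above a per-plate cutoff, the mean inhibition of test compounds on that plate plus 3 SD, cut at about 49% in these data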;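 further: 0% = DMSO plus EC80 beta-PEA response and 100% = DMSO alone without agonist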
Target sequence (Q96RJ0 whole entry, looked up): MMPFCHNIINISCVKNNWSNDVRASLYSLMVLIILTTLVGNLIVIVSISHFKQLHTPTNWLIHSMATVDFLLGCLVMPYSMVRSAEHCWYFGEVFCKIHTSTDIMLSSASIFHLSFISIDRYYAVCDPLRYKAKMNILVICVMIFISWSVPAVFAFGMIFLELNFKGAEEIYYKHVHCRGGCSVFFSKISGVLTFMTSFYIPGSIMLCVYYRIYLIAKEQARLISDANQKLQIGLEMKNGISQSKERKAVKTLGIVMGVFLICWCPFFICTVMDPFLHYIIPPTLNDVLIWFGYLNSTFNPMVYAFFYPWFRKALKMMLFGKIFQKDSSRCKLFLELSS
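Test system: CHO RD-HGA16 cells bearing hTAAR1 | Reagent: β-PEA, EC80 | Compound dosing: 3 µM, single point | Schedule: Dye loading 75 min at 37 °C, then 30 min room temperature | Signal: Calcium fluorescence with Fluo-8 | Evaluation: Percent inhibition of PEA-evoked calcium signal, max/basal emission ratio | Control set: DMSO-only wells and EC80 β-PEA-stimulated wells | Repeats: Singlicate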
OX1R antag-2: OX1R (human) antagonism. OX1R-expressing cells, FRET antagonist read-out. inhibition, % at 6.6 µM. hit rate 1.8% among 330,000. AID 485270; in the data active means inhibition mostly above about 38%, no sharp cut-off; inactive means mostly below about 40%;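 further: 0% = agonist challenge alone and 100% = reference antagonist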
TAAR1 ag: human TAAR1 agonism; Q96RJ0; CHO RD-HGA16 TAAR1, Fluo-8 calcium fluorescence; vehicle wells 0%, saturating PEA agonist 100%; activation, % at 3 µM; hit rate 0.99% among 360,000; AID 624467;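 active means activation above the mean activation of all test compounds in the run plus 3 SD, cut at about 38% in these data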
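Benchmarks: low control DMSO, high control PEA (EC100); System: CHO RD-HGA16 cells carrying human TAAR1 plus Gα16; Detection: Fluo-8 fluorescence, 5 s baseline then 140 s kinetic read; Schedule: 17-24 h plating, Fluo-8 75 min 37 °C, 30 min RT; Read-out basis: % activation from peak over basal fluorescence ratio, DMSO-to-PEA scaled.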
Numbers without * were called inactive; ! = a repeat was not active. A selection: hits, their analogues and other compounds. The true share with any hit is near 4.6%.

For CC(C)C(=O)Nc1nnc(CSCc2ccccc2F)s1 the results were OX1R antag-1 -8.2, GPR7 antagonist -8.7, CHO parental Ca -2.9, TAAR1 antagonist -12.2, OX1R antag-2 9.2 and TAAR1 ag 16.1.
Cc1ccc(C(=O)N2CCCC2)cc1S(=O)(=O)N1CCCCC1 was read as OX1R antag-1 -15.8, GPR7 antagonist -2.3, CHO parental Ca 1.6, TAAR1 antagonist -13.2, OX1R antag-2 4.7 and TAAR1 ag 1.1.
Screening CCOC(=O)c1cccc(NC(=O)CCS(=O)(=O)c2cccc3nsnc23)c1 returned OX1R antag-1 -34.3, GPR7 antagonist -7.6, CHO parental Ca -25.0, TAAR1 antagonist 0.6, OX1R antag-2 69.1 and TAAR1 ag 19.3.
`CN(C)c1ccc(C(C(=O)NCC2CCCO2)N(C(=O)c2snc(C(N)=O)c2N)c2ccccc2)cc1` (stereo unspecified) gave OX1R antag-1 -4.2, GPR7 antagonist -7.0, CHO parental Ca 6.0, TAAR1 antagonist 51.7*, OX1R antag-2 8.8 and TAAR1 ag 22.3.
CC(=O)Nc1ccc(-c2ccnc3c2CC(C)(C(=O)Nc2cccc(C(C)=O)c2)O3)cc1 (stereo unspecified) was read as TAAR1 antagonist 2.8 and TAAR1 ag 5.1.
CCCNC(=O)c1ccccc1NC(=O)COc1cccc2c1OC(C)(C)C2 was read as OX1R antag-1 -18.5, CHO parental Ca -31.1, TAAR1 antagonist 50.4*, OX1R antag-2 27.7 and TAAR1 ag 7.6.
`O=C(COC(=O)C1CC2C=CC1C2)Nc1cccc(S(=O)(=O)N2CCCCCC2)c1` (stereo unspecified) gave OX1R antag-1 4.3, GPR7 antagonist -8.7, CHO parental Ca 33.0*, TAAR1 antagonist 67.7*, OX1R antag-2 21.1 and TAAR1 ag 8.3.
For COC(=O)c1sc(-c2ccc(C(C)(C)C)cc2)cc1NC(=O)CCC(=O)O the results were OX1R antag-1 31.0, GPR7 antagonist -7.0, CHO parental Ca 31.3, TAAR1 antagonist 51.4*, OX1R antag-2 18.6 and TAAR1 ag 10.6.
For CCc1cc2c(=O)[nH]c(Cc3ccccc3)nc2s1 the results were OX1R antag-1 -9.4, GPR7 antagonist -16.8, CHO parental Ca 42.7*, TAAR1 antagonist 3.4, OX1R antag-2 23.9 and TAAR1 ag 13.6.
`Cc1ccc([C@H]2C[C@H](O)[C@@H](n3cc(C4CC4)nn3)CN2Cc2cccs2)cc1` gave TAAR1 antagonist 41.4 and TAAR1 ag 41.3*.
CCCNS(=O)(=O)c1cc2c(cc1Br)CCN2C(=O)CC was read as TAAR1 antagonist 9.9 and TAAR1 ag 0.8.
c1ccc(CN2c3ccccc3-c3nc4ccccc4n3C2c2ccccn2)cc1 (stereo unspecified) was read as OX1R antag-1 -34.1, GPR7 antagonist 12.7, CHO parental Ca -13.7, TAAR1 antagonist 54.8*, OX1R antag-2 14.5 and TAAR1 ag 11.6.
Screening Cc1cccc(-n2cnc3c(c2=O)c2nc4ccccc4nc2n3Cc2ccco2)c1 returned OX1R antag-1 -7.2, CHO parental Ca -22.7, TAAR1 antagonist 3.0, OX1R antag-2 68.9* and TAAR1 ag 6.7.
Screening CN(C(=O)[C@@H](Cc1ccccc1)NC(=O)[C@H]1O[C@@H](n2ccc(=O)[nH]c2=O)[C@H](O)[C@@H]1O)C1CCCCC1 returned TAAR1 antagonist -23.3 and TAAR1 ag 1.7.
For C#CCNC(=O)C[C@H]1C[C@@]2(C(=O)OC)C(=C[C@H](C(C)C)O[C@@H]2C2CC2)N(Cc2ccccc2)C1=O the results were TAAR1 antagonist -13.6 and TAAR1 ag -0.2.
`CCC(=O)N1CCCC1(C)C(=O)Nc1ccc2nc(C)ccc2c1` (stereo unspecified) gave TAAR1 antagonist -4.8 and TAAR1 ag 2.8.
For COc1cc2c(cc1OC)C(c1ccccc1)N(C(=O)c1ccco1)CC2 (stereo unspecified) the results were OX1R antag-1 2.9, CHO parental Ca -12.8, TAAR1 antagonist 13.3, OX1R antag-2 33.0* and TAAR1 ag -0.6.
`CN1CCN(c2cccc3c2S(=O)(=O)N[C@@H](Cc2ccccc2)CO3)CC1` gave TAAR1 antagonist -8.5 and TAAR1 ag 2.0.
For Oc1ccc(CNCC2COc3ccccc3O2)cc1 (stereo unspecified) the results were OX1R antag-1 -14.3, GPR7 antagonist 1.7, CHO parental Ca -6.9, TAAR1 antagonist -1.4, OX1R antag-2 19.4 and TAAR1 ag 37.7*.
Screening C=CCN1C(=O)c2cccc3c(N4CCCCC4)ccc(c23)C1=O returned OX1R antag-1 6.3, GPR7 antagonist -11.6, CHO parental Ca 15.9, TAAR1 antagonist 17.6, OX1R antag-2 31.5 and TAAR1 ag 28.8.
COc1ccccc1NC(=O)C1CCCN1S(=O)(=O)c1cccc2nsnc12 (stereo unspecified) was read as OX1R antag-1 20.0, GPR7 antagonist -19.4, CHO parental Ca -11.6 and OX1R antag-2 76.1*.
CN(C)C(=O)c1cc2c(c(-c3cccc(C4=CCCCC4)c3)n1)[C@@H](CCO)N(S(=O)C(C)(C)C)C2 (stereo partly specified) was read as TAAR1 antagonist -5.8 and TAAR1 ag 1.0.
`FC(F)(F)c1cccc(NC(=S)N2CCN(c3ccccn3)CC2)c1` gave OX1R antag-1 -10.8, GPR7 antagonist -3.5, CHO parental Ca -18.5, TAAR1 antagonist 17.4, OX1R antag-2 1.7 and TAAR1 ag 35.6.
Screening COc1ccc(CCN2C(=O)CSC2=Nc2ccc(C(C)C)cc2)cc1OC returned OX1R antag-1 19.6, GPR7 antagonist 5.0, CHO parental Ca 28.7*, TAAR1 antagonist 46.2, OX1R antag-2 4.2 and TAAR1 ag 21.5.
Screening COc1ccc(N=C2SC(CC(=O)Nc3ccccc3)C(=O)N2CCc2ccccn2)cc1 (stereo unspecified) returned OX1R antag-1 16.5, GPR7 antagonist 1.6, CHO parental Ca -5.4, TAAR1 antagonist 2.8, OX1R antag-2 69.2* and TAAR1 ag 3.3.
`CCOC(=O)c1cnn(-c2ncnc3sc4c(c23)CCC4)c1N` gave OX1R antag-1 -13.0, GPR7 antagonist -1.4, CHO parental Ca -9.0, TAAR1 antagonist -2.1, OX1R antag-2 14.2 and TAAR1 ag 4.7.
For COC(=O)c1ccc(C)c(NC(=O)c2c(-c3ccccc3)noc2C)c1 the results were OX1R antag-1 10.4, GPR7 antagonist -5.9, CHO parental Ca -12.3, TAAR1 antagonist 8.3, OX1R antag-2 38.3* and TAAR1 ag 1.4.
CC1(C)CC(=O)C=C(c2ccc(-c3cccc(C(N)=O)c3)cc2)C1=O was read as TAAR1 antagonist 24.0 and TAAR1 ag 5.8.
Screening Cc1cccc(C)c1OCC(=O)NC1CC1 returned OX1R antag-1 3.1, GPR7 antagonist -1.1, CHO parental Ca -11.3, TAAR1 antagonist -20.1, OX1R antag-2 30.8 and TAAR1 ag 2.9.
NC(=O)c1c(NC(=O)c2ccccc2F)sc2c1CCCC2 was read as OX1R antag-1 -16.9, GPR7 antagonist 2.6, CHO parental Ca -12.5, TAAR1 antagonist -3.7, OX1R antag-2 73.7* and TAAR1 ag -1.3.
Screening CCOC(=O)c1cc(-c2ccncc2)nc2c1c(C)nn2C returned OX1R antag-1 -32.9, GPR7 antagonist -2.1, CHO parental Ca -15.5, TAAR1 antagonist -29.8, OX1R antag-2 16.0 and TAAR1 ag 2.4.

From PubChem
